Measurements reported in ChEMBL document CHEMBL1153523, “Design, synthesis, and biological activity of a family of novel ceramide analogues in chemoresistant breast cancer cells” (J Med Chem, 2009).
Calls of active or inactive are those of the source. The rule behind the calls is not given here.

Experiments:
[1] = test system: MCF7; assay: Inhibition of clonogenic survival of tumor necrosis factor-resistant human MCF7 cells at 0.1 to 20 uM after 10 days by microscopy; type: functional, cell-based
Procedure, shortened: (§1)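 Clonogenic survival: cells were treated at 0.1 to 20 µM for 10 days. Colonies were then fixed and stained, and counts were expressed as percent of vehicle control.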

[2] = test system: MCF7; assay: Inhibition of clonogenic survival of human MCF7 cells after 10 days by microscopy; type: functional, cell-based; settings: MCF7, 240 h; procedure, shortened: as §1
[3] = test system: MDA-MB-231; assay: Inhibition of clonogenic survival of endocrine-resistant human MDA-MB-231 cells after 10 days by microscopy; type: functional, cell-based; settings: MDA-MB-231, 240 h; procedure, shortened: as §1
[4] = test system: MCF7; assay: Inhibition of clonogenic survival of tumor necrosis factor-resistant human MCF7 cells after 10 days by microscopy; type: functional, cell-based; settings: MCF7, 240 h; procedure, shortened: as §1
[5] = test system: MDA-MB-231; assay: Inhibition of clonogenic survival of endocrine-resistant human MDA-MB-231 cells at 0.1 to 20 uM after 10 days by microscopy; type: functional, cell-based; procedure, shortened: as §1
[6] = test system: MCF7; assay: Inhibition of clonogenic survival of human MCF7 cells at 0.1 to 20 uM after 10 days by microscopy; type: functional, cell-based; procedure, shortened: as §1
[7] = Antiproliferative activity against human MCF10A cells at 100 uM after 24 hrs by MTT assay; type: cell-based; settings: mcf-10a
Procedure, shortened: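 Normal MCF10A breast epithelial cells were exposed to drug at 0.1–100 µM for 24 h, and proliferation was measured. Values are mean ± SE of four independent experiments.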

[8] = test system: MCF7; assay: Increase in endogenous sphingosine-1-phosphate level in tumor necrosis factor-resistant human MCF7 cells at 10 uM after by ESI/MS/MS analysis; type: functional, cell-based
Procedure, shortened: (§2)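 MCF-7, MDA-MB-231 or MCF-7TN-R cells were treated at 10 µM for 24 h, and cellular sphingolipid species were then quantified. Values are mean ± SE of two independent experiments.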

[9] = test system: MCF7; assay: Induction of apoptosis in human MCF7 cells assessed as appearance of nucleosomes in cytoplasm at 8.3 uM after 24 hrs by ELISA relative to DMSO control; type: functional
Procedure, shortened: (§3)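 Apoptosis in MCF-7 cells was measured by a cell death detection ELISA after 24 h exposure at 8.3 or 9.4 µM. Values are mean ± SE of three independent experiments.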

[10] = test system: MCF7; assay: Increase in endogenous sphingosine-1-phosphate level in human MCF7 cells at 10 uM after by ESI/MS/MS analysis; type: functional, cell-based; procedure, shortened: as §2
[11] = test system: MDA-MB-231; assay: Increase in endogenous sphingosine-1-phosphate level in endocrine-resistant human MDA-MB-231 cells at 10 uM after by ESI/MS/MS analysis; type: functional, cell-based; procedure, shortened: as §2
[12] = test system: MCF7; assay: Selectivity for tumor necrosis factor-resistant human MCF7 cells over human MCF10A cells
[13] = test system: MDA-MB-231; assay: Decrease in endogenous sphingosine-1-phosphate level in endocrine-resistant human MDA-MB-231 cells at 10 uM after by ESI/MS/MS analysis; type: functional, cell-based; procedure, shortened: as §2
[14] = test system: MCF7; assay: Induction of apoptosis in human MCF7 cells assessed as appearance of nucleosomes in cytoplasm at 9.4 uM after 24 hrs by ELISA relative to DMSO control; type: functional; procedure, shortened: as §3
[15] = test system: MCF7; assay: Increase in endogenous dihydrosphingosine level in tumor necrosis factor-resistant human MCF7 cells at 10 uM after 24 hrs by ESI/MS/MS analysis relative to DMSO control; type: functional; procedure, shortened: as §2
[16] = test system: MCF7; assay: Decrease in endogenous sphingosine-1-phosphate level in human MCF7 cells at 10 uM after by ESI/MS/MS analysis; type: functional, cell-based; procedure, shortened: as §2
[17] = test system: MCF7; assay: Decrease in endogenous sphingosine-1-phosphate level in tumor necrosis factor-resistant human MCF7 cells at 10 uM after by ESI/MS/MS analysis; type: functional, cell-based; procedure, shortened: as §2

SMILES: CCCCCCCCCCCCCCNC(=O)[C@H](CO)NCc1ccccc1
- Activity [1]: Active
- IC50 [2]: 5 µM
- IC50 [3]: 10.5 µM
- IC50 [4]: 15.2 µM
- Activity [5]: Active
- Activity [6]: Active

SMILES: CCCCCCCCCCCCCCC[C@H](O)[C@@H](CO)NC(=O)CCCCCCC (single isomer, unassigned)
- IC50 [2]: 31.7 µM
- IC50 [3]: 41.4 µM
- IC50 [4]: 49.6 µM

SMILES: CCCCCCCCCCCCC/C=C/[C@@H](O)[C@H](CO)NC(=O)CCCCCCC
- Activity [7]: Non-toxic
- Activity [8]: Active
- fold change (FC) [9]: 5
- IC50 [2]: 4.2 µM
- IC50 [3]: 3 µM
- IC50 [4]: 8.6 µM
- Activity [10]: Active
- Activity [11]: Active
- Ratio [12]: >50

SMILES: CCCCCCCCCCCCCCNC(=O)[C@H](CO)NC(=O)C1CCCCC1
- Activity [1]: Active
- IC50 [2]: 7.2 µM
- IC50 [3]: 11.5 µM
- IC50 [4]: 23.5 µM
- Activity [5]: Active
- Activity [6]: Active

SMILES: CCCCCCCCCCCCCCNC(=O)[C@H](CO)NC(=O)c1cc(OC)cc(OC)c1
- Activity [1]: Active
- IC50 [2]: 11.2 µM
- IC50 [3]: 6.6 µM
- IC50 [4]: 15 µM
- Activity [5]: Active
- Activity [6]: Active

SMILES: CCCCCCCCCCCCCCNC(=O)[C@H](CO)NC(=O)C(C)(C)C
- Activity [1]: Active
- IC50 [2]: 6.7 µM
- IC50 [3]: 6.1 µM
- IC50 [4]: 11.1 µM
- Activity [5]: Active
- Activity [6]: Active

SMILES: CCCCCCCCCCCCCCNC(=O)[C@H](CO)NC(C)=O
- Activity [1]: Active
- IC50 [2]: 44.7 µM
- IC50 [3]: 75.1 µM
- IC50 [4]: 52.7 µM
- Activity [5]: Active
- Activity [6]: Active

SMILES: CCCCCCCCCCCCCCNC(=O)[C@H](CO)/N=C/c1ccccc1
- Activity [1]: Active
- Activity [13]: Active
- fold change (FC) [14]: 5.4
- Activity [7]: Non-toxic
- fold change (FC) [15]: 50
- Activity [16]: Active
- Activity [17]: Active
- IC50 [2]: 4.7 µM
- IC50 [3]: 2.4 µM
- IC50 [4]: 7.7 µM
- Activity [5]: Active
- Activity [6]: Active
